Assay results reported in the M2OR odorant receptor database.
Residue numbers refer to the chain shown, from its start.

These molecules were tested against T1, OR11H12 (Homo sapiens) (UniProt B2RN74). Details: stereoisomer not certain.
T1 sequence (whole entry): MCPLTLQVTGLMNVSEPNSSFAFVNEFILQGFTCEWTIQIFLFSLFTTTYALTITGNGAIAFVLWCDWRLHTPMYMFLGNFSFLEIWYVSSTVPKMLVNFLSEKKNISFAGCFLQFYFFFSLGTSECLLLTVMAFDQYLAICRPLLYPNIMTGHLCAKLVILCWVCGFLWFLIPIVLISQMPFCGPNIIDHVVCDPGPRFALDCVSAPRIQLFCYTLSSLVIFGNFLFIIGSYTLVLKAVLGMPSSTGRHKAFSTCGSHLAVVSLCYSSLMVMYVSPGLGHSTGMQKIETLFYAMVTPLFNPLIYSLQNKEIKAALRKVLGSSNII
How it was run: (§1)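 Each entry records the cell line, G-protein, co-transfected protein and tags used. Methods varied with the source, often transient luciferase assays in mammalian cell lines. A receptor–molecule pair is called responsive (active) if the original authors judged its signal statistically different from baseline and non-responsive (inactive) otherwise.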

Row | SMILES | odorant receptor agonist call
1 | CC1=NC(C)C(C)S1 (configuration not stated) | inactive
2 | CC1=C(O)C(=O)OC1C (configuration not stated) | inactive
3 | O=C1CCOc2ccccc21 | inactive
4 | Cc1cnc(C)c(C)n1 | inactive
5 | CC1CCCCCCCCCCCCC(=O)C1 (configuration not stated) | inactive
6 | CCCCCCC=CCCC=O | inactive
7 | CCC1OC(C)=C(O)C1=O (configuration not stated) | inactive
8 | CC(=O)c1c(C)c([N+](=O)[O-])c(C(C)(C)C)c([N+](=O)[O-])c1C | inactive
9 | CCC1OC(=O)C(O)=C1C (configuration not stated) | inactive
10 | O=c1ccc2ccccc2o1 | active
11 | CCCC(S)CCOC(C)=O (configuration not stated) | inactive
12 | CC1=C(O)C(=O)C(C)O1 (configuration not stated) | inactive

Each molecule was assayed against T2, OR11H2 (Homo sapiens) (UniProt Q8NH07). Details: stereoisomer not certain.
T2 sequence (whole entry): T1 sequence (whole entry) with Q7H, T33S, T49I, W68R, C156Y, M181K, R199L, S269P
How it was run: as §1

Row | SMILES | odorant receptor agonist call
13 | CC1=NC(C)C(C)S1 (configuration not stated) | inactive
14 | CCCCC(S)C(C)CO (configuration not stated) | inactive
15 | CC1=C(O)C(=O)OC1C (configuration not stated) | inactive
16 | CC(CO)CS (configuration not stated) | inactive
17 | Cc1cnc(C)c(C)n1 | inactive
18 | CCCCCC(=O)C(C)C(C)=O (configuration not stated) | inactive
19 | CCC(S)C(C)CO (configuration not stated) | inactive
20 | CC1CCCCCCCCCCCCC(=O)C1 (configuration not stated) | inactive
21 | CCCCCCC=CCCC=O | inactive
22 | CCC1OC(C)=C(O)C1=O (configuration not stated) | inactive
23 | CCCCCC(S)C(C)CO (configuration not stated) | active
24 | CC(=O)c1c(C)c([N+](=O)[O-])c(C(C)(C)C)c([N+](=O)[O-])c1C | inactive
25 | CCC1OC(=O)C(O)=C1C (configuration not stated) | inactive
26 | CCCC(S)CCOC(C)=O (configuration not stated) | inactive
27 | CC1=C(O)C(=O)C(C)O1 (configuration not stated) | inactive

These molecules were tested against T3, OR11H4 (Homo sapiens) (UniProt Q8NGC9). Details: stereoisomer not certain.
T3 sequence (whole entry): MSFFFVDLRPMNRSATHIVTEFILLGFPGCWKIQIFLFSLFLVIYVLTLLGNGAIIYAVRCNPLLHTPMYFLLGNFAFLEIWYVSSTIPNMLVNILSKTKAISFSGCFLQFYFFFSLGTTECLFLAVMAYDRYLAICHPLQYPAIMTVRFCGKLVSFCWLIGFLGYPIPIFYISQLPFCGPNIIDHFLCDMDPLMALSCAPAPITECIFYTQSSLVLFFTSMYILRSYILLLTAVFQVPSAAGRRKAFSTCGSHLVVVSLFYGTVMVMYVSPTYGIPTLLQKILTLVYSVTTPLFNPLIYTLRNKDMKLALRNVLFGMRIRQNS
How it was run: as §1

Row | SMILES | odorant receptor agonist call
28 | CC1=NC(C)C(C)S1 (configuration not stated) | inactive
29 | CCCCC(S)C(C)CO (configuration not stated) | inactive
30 | CC1=C(O)C(=O)OC1C (configuration not stated) | inactive
31 | CC(CO)CS (configuration not stated) | inactive
32 | Cc1cnc(C)c(C)n1 | inactive
33 | CCCCCC(=O)C(C)C(C)=O (configuration not stated) | inactive
34 | CCC(S)C(C)CO (configuration not stated) | inactive
35 | CC1CCCCCCCCCCCCC(=O)C1 (configuration not stated) | inactive
36 | CCCCCCC=CCCC=O | inactive
37 | CCC1OC(C)=C(O)C1=O (configuration not stated) | inactive
38 | CCCCCC(S)C(C)CO (configuration not stated) | inactive
39 | CC(=O)c1c(C)c([N+](=O)[O-])c(C(C)(C)C)c([N+](=O)[O-])c1C | inactive
40 | CCC1OC(=O)C(O)=C1C (configuration not stated) | inactive
41 | CCCC(S)CCOC(C)=O (configuration not stated) | inactive
42 | CC1=C(O)C(=O)C(C)O1 (configuration not stated) | inactive

These molecules were tested against T4, OR11H6 (Homo sapiens) (UniProt Q8NGC7). Details: stereoisomer not certain.
T4 sequence (whole entry): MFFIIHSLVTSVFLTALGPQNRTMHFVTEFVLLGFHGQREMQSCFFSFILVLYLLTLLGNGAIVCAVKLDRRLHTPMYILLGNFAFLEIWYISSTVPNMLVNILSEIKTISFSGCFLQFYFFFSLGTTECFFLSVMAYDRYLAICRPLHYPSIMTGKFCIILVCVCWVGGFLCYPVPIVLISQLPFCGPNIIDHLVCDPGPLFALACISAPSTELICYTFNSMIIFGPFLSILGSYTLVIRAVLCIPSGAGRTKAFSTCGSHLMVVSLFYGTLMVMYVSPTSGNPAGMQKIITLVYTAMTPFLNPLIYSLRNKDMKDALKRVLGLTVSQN
How it was run: as §1

Row | SMILES | odorant receptor agonist call
43 | CC1=NC(C)C(C)S1 (configuration not stated) | inactive
44 | CCCCC(S)C(C)CO (configuration not stated) | inactive
45 | CC1=C(O)C(=O)OC1C (configuration not stated) | inactive
46 | CC(CO)CS (configuration not stated) | inactive
47 | Cc1cnc(C)c(C)n1 | inactive
48 | CCCCCC(=O)C(C)C(C)=O (configuration not stated) | inactive
49 | CCC(S)C(C)CO (configuration not stated) | inactive
50 | CC1CCCCCCCCCCCCC(=O)C1 (configuration not stated) | inactive
51 | CCCCCCC=CCCC=O | inactive
52 | CCC1OC(C)=C(O)C1=O (configuration not stated) | inactive
53 | CCCCCC(S)C(C)CO (configuration not stated) | inactive
54 | CC(=O)c1c(C)c([N+](=O)[O-])c(C(C)(C)C)c([N+](=O)[O-])c1C | inactive
55 | CCC1OC(=O)C(O)=C1C (configuration not stated) | inactive
56 | CCCC(S)CCOC(C)=O (configuration not stated) | inactive
57 | CC1=C(O)C(=O)C(C)O1 (configuration not stated) | inactive
